Like-named read-outs stand apart in the source and are kept apart here.

Data set [1] has as its target T1, ACE2 (Homo sapiens, UniProt Q9BYF1). The experiment in a line: SPR analysis of affinity to ACE2 recombinant protein. The conditions noted are these: for Rmax: SPR fit; for χ^2: SPR fit quality; for Kd: SPR, steady-state affinity model (1:1), 0.024 to 50 μmol/L. It counts as binding. For orientation: SPR reads the build-up and loss of mass on a sensor chip optically.
Target sequence in this assay (Q9BYF1 18-740): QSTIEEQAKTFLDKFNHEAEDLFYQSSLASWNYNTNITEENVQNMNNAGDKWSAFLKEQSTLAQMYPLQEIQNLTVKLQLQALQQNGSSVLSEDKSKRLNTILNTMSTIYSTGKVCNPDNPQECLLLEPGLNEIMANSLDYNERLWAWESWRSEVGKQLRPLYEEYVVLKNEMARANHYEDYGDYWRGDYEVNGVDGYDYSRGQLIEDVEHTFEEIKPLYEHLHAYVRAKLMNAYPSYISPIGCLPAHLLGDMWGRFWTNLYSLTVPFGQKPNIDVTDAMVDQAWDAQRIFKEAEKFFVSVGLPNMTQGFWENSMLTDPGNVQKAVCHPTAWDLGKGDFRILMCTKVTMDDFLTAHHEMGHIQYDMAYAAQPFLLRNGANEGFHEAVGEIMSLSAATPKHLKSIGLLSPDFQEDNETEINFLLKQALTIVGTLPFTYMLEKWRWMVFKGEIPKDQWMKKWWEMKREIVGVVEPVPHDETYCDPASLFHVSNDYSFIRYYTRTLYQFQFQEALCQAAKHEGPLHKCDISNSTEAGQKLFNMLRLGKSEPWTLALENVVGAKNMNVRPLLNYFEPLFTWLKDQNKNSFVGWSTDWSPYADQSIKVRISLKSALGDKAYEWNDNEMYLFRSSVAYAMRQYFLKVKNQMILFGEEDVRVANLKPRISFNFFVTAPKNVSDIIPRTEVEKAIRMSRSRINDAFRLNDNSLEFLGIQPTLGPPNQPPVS

Data set [2] can be described thus: LHQW components in human plasma after repeated oral dosing. It is filed as in vivo. The note with it: after repeated oral administration of LHQW capsule, semi-quantitative.
Data set [3] addresses T1, ACE2. As to the kind of experiment: Test of ACE2 inhibitory activity. It is filed as biochemical. The method in brief: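 ACE2 inhibition was measured with a commercial inhibitor screening kit following the supplier's instructions. Each data point was run in duplicate and reported as the mean value. IC50 came from nonlinear curve fitting.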
Target sequence in this assay (Q9BYF1 18-805): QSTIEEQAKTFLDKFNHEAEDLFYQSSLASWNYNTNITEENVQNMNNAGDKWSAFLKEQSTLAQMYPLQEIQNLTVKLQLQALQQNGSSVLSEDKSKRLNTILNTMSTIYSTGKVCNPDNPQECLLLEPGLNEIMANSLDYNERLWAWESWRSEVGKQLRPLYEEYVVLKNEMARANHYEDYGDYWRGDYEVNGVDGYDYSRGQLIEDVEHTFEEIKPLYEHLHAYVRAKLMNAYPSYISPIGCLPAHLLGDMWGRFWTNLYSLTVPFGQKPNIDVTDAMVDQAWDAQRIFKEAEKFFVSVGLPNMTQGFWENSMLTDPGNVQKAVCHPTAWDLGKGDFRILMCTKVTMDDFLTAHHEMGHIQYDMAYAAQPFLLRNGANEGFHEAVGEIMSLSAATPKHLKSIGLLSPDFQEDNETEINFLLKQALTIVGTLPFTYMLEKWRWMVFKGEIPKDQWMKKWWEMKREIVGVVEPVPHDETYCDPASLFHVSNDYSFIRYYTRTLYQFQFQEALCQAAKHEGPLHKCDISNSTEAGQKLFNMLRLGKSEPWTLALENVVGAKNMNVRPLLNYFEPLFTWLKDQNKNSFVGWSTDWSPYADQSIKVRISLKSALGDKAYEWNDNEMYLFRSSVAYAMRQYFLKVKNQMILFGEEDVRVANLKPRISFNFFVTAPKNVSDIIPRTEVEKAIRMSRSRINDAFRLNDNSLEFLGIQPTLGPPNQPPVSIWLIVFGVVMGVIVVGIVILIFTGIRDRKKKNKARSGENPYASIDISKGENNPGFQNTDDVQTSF
For data set [4], the target named is T1, ACE2. As to the kind of experiment: Comprehensive 2D ACE2 column/C18 column/TOFMS biochromatography screening. It counts as binding. The note with it: urine sample, LHQW extract or standard. The gist of the method: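 Stationary phase: His-tagged recombinant human ACE2 immobilised on MPTS/GMBS-modified silica, confirmed by pronase digestion and anti-ACE2 immunoblot. First dimension was the ACE2 column (10 × 2.0 mm, 5 μm) in 10 mmol/L ammonium acetate at 0.2 mL/min. Retained fractions went by alternating 10-port valve loops to a C18 column (0.1% formic acid/acetonitrile gradient, 0.4 mL/min) and then TOFMS.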
Target sequence in this assay (Q9BYF1 18-740): as the sequence (Q9BYF1 18-740) above

As for `O=c1c(O)c(-c2ccc(O)c(O)c2)oc2cc(O)cc(O)c12` [Quercetin (190), Quercetin], on ACE2 [1], the “ACE2 binding ability by SPR (in words)” value was “certain binding ability with ACE2”, the Rmax was 12.780 RU and the “χ^2” value is given as 1.580.

Take `OC[C@H]1O[C@@H](OCCc2ccc(O)cc2)[C@H](O)[C@@H](O)[C@@H]1O` [salidroside]: the “Human in vivo exposure (in words)” value in data set [2] is on record as “higher human exposure”.

With `C[C@@H]1O[C@@H](OC[C@H]2O[C@@H](OCCc3ccc(O)c(O)c3)[C@H](O)[C@@H](O)[C@@H]2O)[C@H](O)[C@H](O)[C@H]1O` [forsythoside E], the “ACE2 inhibitory effect (in words)” value at ACE2 [3] (ACE2 Inhibitor Screening Kit) was “no ACE2 inhibitory activities”.

For the compound `O=C(/C=C/c1ccc(O)c(O)c1)O[C@@H]1C[C@@](O)(C(=O)O)C[C@@H](O)[C@@H]1O` [Neochlorogenic acid (19), Neochlorogenic acid], on ACE2 [1], the Rmax is listed as 6.894 RU, the “χ^2” value came to 1.260 and the Kd was 7.88 µM.

Consider `COc1cc(O)c2c(c1)C(=O)c1cc(C)cc(O)c1C2=O` [Physcion (230), Physcion], for which, on ACE2 [1], the “ACE2 binding ability by SPR (in words)” value was “could also exhibit ACE2 binding activity”, the Rmax worked out at 18.390 RU and the “χ^2” value came out at 1.630.

`C[C@@H]1O[C@@H](OC[C@H]2O[C@@H](OCCc3ccc(O)c(O)c3)[C@H](O)[C@@H](O)[C@@H]2OC(=O)/C=C/c2ccc(O)c(O)c2)[C@H](O)[C@H](O)[C@H]1O` [Forsythoside A (128), Forsythoside A]: on ACE2 [1], the Rmax stood at 21.490 RU, the “χ^2” value stood at 5.280 and the dissociation constant (Kd) worked out at 15.8 µM. In addition, the “Human in vivo exposure (in words)” value in data set [2] was “low in vivo exposure”. For the same compound, the “ACE2 inhibitory effect (in words)” value at ACE2 [3] (ACE2 Inhibitor Screening Kit) was “have ACE2 inhibitory effects”. Besides, at ACE2 [4], the “Retention on ACE2 biochromatography column (potential ACE2 binding)” value (“Retention” below) is “potential ACE2 binding activity”.

As to forsythin, the “ACE2 inhibitory effect (in words)” value at ACE2 [3] (ACE2 Inhibitor Screening Kit) was “no ACE2 inhibitory activities”.

With Forsythoside B [Forsythoside B (125)], on ACE2 [1], the “ACE2 binding ability by SPR (in words)” value is “low binding activity”, the Rmax is on record as 10.620 RU and the “χ^2” value came to 0.328. On ACE2 [3] (ACE2 Inhibitor Screening Kit), the “ACE2 inhibitory effect (in words)” value was “have ACE2 inhibitory effects”.

In the case of `CC1(C)[C@@H](O[C@H]2O[C@H](C(=O)O)[C@@H](O)[C@H](O)[C@H]2O[C@@H]2O[C@H](C(=O)O)[C@@H](O)[C@H](O)[C@H]2O)CC[C@]2(C)[C@H]3C(=O)C=C4[C@@H]5C[C@@](C)(C(=O)O)CC[C@]5(C)CC[C@@]4(C)[C@]3(C)CC[C@@H]12` [Glycyrrhizin (222), Glycyrrhizin], on ACE2 [1], the Rmax turned out to be 9.614 RU and the “χ^2” value turned out to be 0.321. In addition, in data set [2], the “Human in vivo exposure (in words)” value is “high in vivo exposure concentrations”. Also, the “ACE2 inhibitory effect (in words)” value at ACE2 [3] (ACE2 Inhibitor Screening Kit, listed as Glycyrrhizin) is listed as “poor inhibitory effect”. Besides, the “ACE2 inhibitory effect (in words)” value at ACE2 [3] (ACE2 Inhibitor Screening Kit, listed as glycyrrhizin) is recorded as “did not show significant peptidase inhibitory effects”. At ACE2 [4], the “Retention” value is listed as “potential ACE2 binding activity”.

Take `N#C[C@H](O[C@@H]1O[C@H](CO)[C@@H](O)[C@H](O)[C@H]1O)c1ccccc1` [Prunasin (37), Prunasin]: at ACE2 [1], the Rmax is recorded as 3.814 RU and the “χ^2” value was determined as 0.244. Besides, the “ACE2 inhibitory effect (in words)” value on ACE2 [3] (ACE2 Inhibitor Screening Kit) is listed as “did not show significant peptidase inhibitory effects”. In addition, at ACE2 [4], the “Retention” value is “potential ACE2 binding activity”.

`N#C[C@H](O[C@@H]1O[C@H](CO[C@@H]2O[C@H](CO)[C@@H](O)[C@H](O)[C@H]2O)[C@@H](O)[C@H](O)[C@H]1O)c1ccccc1` [Amygdalin (33), Amygdalin]: at ACE2 [1], the Rmax is recorded as 6.856 RU and the “χ^2” value turned out to be 0.462. Also, on ACE2 [4], the “Retention” value is recorded as “potential ACE2 binding activity”.

Take `C[C@@H]1O[C@@H](Oc2c(-c3ccc(O)c(O)c3)oc3cc(O)cc(O)c3c2=O)[C@H](O)[C@H](O)[C@H]1O` [quercitrin]: the “Human in vivo exposure (in words)” value in data set [2] is on record as “higher human exposure”.

Regarding `O=C(O)c1cc(O)c2c(c1)C(=O)c1cccc(O)c1C2=O` [Rhein (226), Rhein], at ACE2 [1], the Rmax is 13.200 RU and the “χ^2” value was found to be 0.669. Also, the “Human in vivo exposure (in words)” value in data set [2] (listed as Rhein) was “high exposure in human serum”. In addition, the “Human in vivo exposure (in words)” value in data set [2] (listed as rhein) was “relatively high”. For the same compound, the half-inhibitory concentration (IC50) against ACE2 [3] turned out to be 18.3 µM. For the same compound, the “ACE2 inhibitory effect (in words)” value at ACE2 [3] (ACE2 Inhibitor Screening Kit) is “best ACE2 inhibitory effect”. Moreover, the “Retention” value at ACE2 [4] is listed as “potential ACE2 binding activity”.

Turning to `CN[C@@H](C)[C@H](O)c1ccccc1` [ephedrine], in data set [2], the “Human in vivo exposure (in words)” value was “higher human exposure”.

`CC(C)C[C@H](N[C@@H](Cc1cncn1Cc1cc(Cl)cc(Cl)c1)C(=O)O)C(=O)O` [MLN-4760, reference compound] came in with an IC50 on ACE2 [3] of 0.063 µM. On ACE2 [4], the “Retention” value was “significant retention”.

Take `C[C@@H]1O[C@@H](OC[C@H]2O[C@@H](OCCc3ccc(O)c(O)c3)[C@H](O)[C@@H](OC(=O)/C=C/c3ccc(O)c(O)c3)[C@@H]2O)[C@H](O)[C@H](O)[C@H]1O` [Forsythoside I (104), Forsythoside I]: at ACE2 [1], the Rmax was found to be 19.020 RU, the “χ^2” value is 1.910 and the dissociation constant Kd came to 18.7 µM. In addition, the “Human in vivo exposure (in words)” value in data set [2] is given as “low in vivo exposure”. For the same compound, the “ACE2 inhibitory effect (in words)” value at ACE2 [3] (ACE2 Inhibitor Screening Kit) is “have ACE2 inhibitory effects”. On ACE2 [4], the “Retention” value is recorded as “potential ACE2 binding activity”.

For the compound `CN[C@@H](C)[C@@H](O)c1ccccc1` [pseudoephedrine], in data set [2], the “Human in vivo exposure (in words)” value is “higher human exposure”.

Take `C[C@@H]1O[C@@H](OC[C@H]2O[C@@H](Oc3c(-c4ccc(O)c(O)c4)oc4cc(O)cc(O)c4c3=O)[C@H](O)[C@@H](O)[C@@H]2O)[C@H](O)[C@H](O)[C@H]1O` [Rutin (124), Rutin]: at ACE2 [1], the “ACE2 binding ability by SPR (in words)” value is “certain binding ability with ACE2”, the Rmax came out at 12.770 RU and the “χ^2” value is recorded as 1.290. Also, the “Retention” value on ACE2 [4] was “potential ACE2 binding activity”.

As to `Cc1cc(O[C@@H]2OC(CO)[C@@H](O)C(O)C2O)c2c(c1)C(=O)c1cc(O)cc(O)c1C2=O` (stereo partly drawn) [Emodin 8-O-β-D-glucoside (195), Emodin 8-O-β-D-glucoside], at ACE2 [1], the “ACE2 binding ability by SPR (in words)” value was “could also exhibit ACE2 binding activity”, the Rmax is listed as 16.930 RU, the “χ^2” value was found to be 3.190 and the Kd was determined as 21.3 µM. Moreover, at ACE2 [3] (read-out: IC50 of ACE2 inhibition, ACE2 Inhibitor Screening Kit), the IC50 stood at 22.5 µM.

On to `O=C1c2cccc(O)c2C(=O)c2c(O)cc(CO)cc21` [Aloe-emodin (216), Aloe-emodin], for which, on ACE2 [1], the “ACE2 binding ability by SPR (in words)” value was “could also exhibit ACE2 binding activity”, the Rmax is on record as 16.120 RU and the “χ^2” value worked out at 7.720. Further, the “ACE2 inhibitory effect (in words)” value on ACE2 [3] (ACE2 Inhibitor Screening Kit) is reported as “no inhibitory effect”.

Consider `C=CC1CNC(=S)O1` (racemic) [(R,S)-goitrin], for which the “Human in vivo exposure (in words)” value in data set [2] was “higher human exposure”.

A word on the Kd: it is the equilibrium constant for the complex coming apart. A word on the IC50: it is the concentration that inhibits the measured activity by half.

The values above are taken from PMC7547831 (Acta Pharmaceutica Sinica. B, 2020).
